Laboratory results: ChEMBL document CHEMBL2034820, “Discovery, synthesis, and biological evaluation of novel pyrrole derivatives as highly selective potassium-competitive acid blockers” (Bioorg Med Chem, 2012)
Calls of active or inactive are those of the source. No cut-off for these calls is given here.

What was measured:
[1] = Inhibition of H+/K+ATPase in pig gastric microsomes assessed as liberation of inorganic phosphate from ATP hydrolysis after 30 mins; design: species or system Sus scrofa, Stomach, Microsome
In short: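 Porcine gastric mucosal microsomes (Ficoll-interface fraction, stored at -80 C) in 50 mmol/L HEPES-Tris pH 6.5 with 5 mmol/L MgCl2, valinomycin, ±10 mmol/L KCl. Preincubated with compound at 37 C for 30 min, then started by adding 2 mmol/L ATP solution. Stopped with malachite green; Pi read at 620 nm. K+-dependent activity from ± K+ difference; IC50 by sigmoidal dose-response fit.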

Rattus norvegicus [2] = experiment: Inhibition of histamine-induced gastric acid secretion in Jcl:Sprague-Dawley rat at 10 mg/kg, iv administered 3 mins before histamine challenge measured after 3 hrs relative to control; format: functional; settings: Stomach
In short: (§1)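 Seven-week-old male SD rats, fasted 24 h with free water, anesthetized with urethane 1.2 g/kg ip and pylorus-ligated. Drug or vehicle given iv just after ligation; histamine 2HCl 30 mg/kg sc 3 min later. After 3 h, gastric contents were centrifuged and titrated to pH 7.0 with 0.1 mol/L NaOH. Total 3 h acid output compared with vehicle.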

[3] = Inhibition of Na+/K+ ATPase in pig cerebral cortex; format: tissue-based, Sus scrofa
In short: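 Otherwise run as the gastric H+,K+-ATPase assay: compound preincubation at 37 C for 30 min, ATP-started reaction, malachite green phosphate read-out at 620 nm.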

Rattus norvegicus [4] = experiment: Inhibition of histamine-induced gastric acid secretion in Jcl:Sprague-Dawley rat at 1 mg/kg, iv administered 3 mins before histamine challenge measured after 3 hrs relative to control; format: functional; settings: Stomach; in short: as §1
Canis familiaris [5] = experiment: Inhibition of histamine-stimulated gastric acid secretion in heidenhain pouch dog at 1 mg/kg, po prestimulated with histamine 1 day before compound treatment and 1, 3, 6 and 24 hrs post compound treatment measured every 30 mins for 3 times; format: functional, organism-based; design: dose 1 mg/kg; settings: Canis lupus familiaris, Stomach
In short: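 Dogs dosed orally in a blinded design (0.2 mL/kg), with vehicle controls. Histamine 2HCl injected sc. Pouch gastric juice collected as three consecutive 30 min periods after each histamine dose. Volume measured, and acid titrated to pH 7.0 with 0.1 mol/L NaOH. Total 90 min acid output at each time expressed as % of pre-dosing value.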

Canis familiaris [6] = experiment: Inhibition of histamine-stimulated gastric acid secretion in heidenhain pouch dog at 1 mg/kg, po prestimulated with histamine 1 day before compound treatment and 1, 3, 6 and 24 hrs post compound treatment measured after 24 hrs; format: functional, organism-based; design: dose 1 mg/kg; settings: Canis lupus familiaris, Stomach
In short: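 Heidenhain pouch dogs dosed orally (0.2 mL/kg), blinded. Histamine 2HCl given sc 1 day before and at 1, 3, 6 and 24 h post-dose. Pouch juice collected over three consecutive 30 min periods and titrated to pH 7.0 with 0.1 mol/L NaOH. 90 min acid output expressed as % of the pre-dosing value.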

Sus scrofa [7] = species on record: Sus scrofa; experiment: Reversible inhibition of H+/K+ATPase in pig gastric microsomes assessed as liberation of inorganic phosphate from ATP hydrolysis at 0.1 uM incubated for 20 mins measured after compound washout; settings: Stomach, Microsome
In short: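 Gastric microsomes incubated with compound (1% DMSO final) at 37 C for 30 min in 50 mmol/L HEPES-Tris pH 6.5, 5 mmol/L MgCl2, 10 mmol/L KCl. Activity measured on an aliquot and on the remainder after washout (30 kDa ultrafiltration, resuspended compound-free). Reaction started with 2 mmol/L ATP, run at 37 C for 20 min; malachite green phosphate read-out; % of 1% DMSO vehicle, n = 2.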

Sus scrofa [8] = species on record: Sus scrofa; experiment: Competitive inhibition of H+/K+ATPase in pig gastric microsomes by Lineweaver-Burk plot analysis; settings: Stomach, Microsome

| Structure (SMILES) | IC50 [1] [nM] | inhibition in vivo at 1 mg/kg (Rattus norvegicus [4]) [%] | also measured |
| --- | --- | --- | --- |
| CN(C)Cc1cc(-c2ccccc2)n(S(=O)(=O)c2ccc(C(F)(F)F)cc2)c1 | 710 |  | inhibition in vivo at 10 mg/kg (Rattus norvegicus [2]): 59% |
| COCc1cc(-c2ccccc2)n(S(=O)(=O)c2ccc(C)cc2)c1 | > 10000 |  | inhibition in vivo at 10 mg/kg (Rattus norvegicus [2]): -3% |
| CNCc1cc(-c2ccccc2)n(S(=O)(=O)c2ccccc2)c1C | 25 | 77 | IC50 [3]: > 10000 nM |
| CNCc1cc(-c2ccccc2)n(S(=O)(=O)c2ccc(OC)cc2)c1 | 30 | 95 | inhibition (Canis familiaris [5]): Active; IC50 [3]: > 10000 nM; inhibition (Canis familiaris [6]): Active |
| CNCc1cc(-c2ccccc2)n(S(=O)(=O)c2ccccc2)c1 | 9.4 | 96 | IC50 [3]: > 10000 nM |
| CCNCc1cc(-c2ccc3c(c2)OCO3)n(S(=O)(=O)c2ccc(C)cc2)c1 | 540 |  | inhibition in vivo at 10 mg/kg (Rattus norvegicus [2]): 39% |
| Cc1ccc(S(=O)(=O)n2cc(C(N)=O)cc2-c2ccccc2)cc1 | > 10000 |  |  |
| CNCc1cc(-c2ccccc2)n(Cc2ccccc2)c1 | 510 |  | inhibition in vivo at 10 mg/kg (Rattus norvegicus [2]): 84% |
| Cc1ccc(S(=O)(=O)n2cc(CN)cc2-c2ccccc2)cc1 | 860 |  |  |
| Cc1c(OCC(F)(F)F)ccnc1C[S+]([O-])c1nc2ccccc2[nH]1 (stereo unspecified) |  |  | inhibition (Canis familiaris [5]): Active |
| CNCc1cc(-c2ccccc2)n(S(=O)(=O)c2ccccc2)c1Cl | 40 | 49 | IC50 [3]: > 10000 nM |
| CNC(C)c1cc(-c2ccccc2)n(S(=O)(=O)c2ccc(C(F)(F)F)cc2)c1 (stereo unspecified) | 2300 | -4 |  |
| CNCc1cn(S(=O)(=O)c2ccccc2)c(-c2ccccc2)c1C | 29 | 95 | IC50 [3]: > 10000 nM |
| CNCc1cc(-c2ccccc2)n(S(C)(=O)=O)c1 | > 10000 |  | inhibition in vivo at 10 mg/kg (Rattus norvegicus [2]): 27% |
| CCNCc1cc(-c2ccccc2)n(S(=O)(=O)c2ccc(C)cc2)c1 | 650 |  | inhibition in vivo at 10 mg/kg (Rattus norvegicus [2]): 53% |
| CNCc1cc(C2CC2)n(S(=O)(=O)c2ccccc2)c1 | 1500 |  |  |
| CNCc1cc(-c2ccccc2)n(C(=O)c2ccccc2)c1 | > 10000 |  |  |
| CNCc1cc(-c2ccccc2)n(S(=O)(=O)c2ccc(C)cc2)c1 | 55 | 66 | inhibition (Sus scrofa [7]): Active; IC50 [3]: > 10000 nM; inhibition (Sus scrofa [8]): Active |
| CCCCc1cc(CNC)cn1S(=O)(=O)c1ccccc1 | 250 | -8 |  |
| CNCc1cc(-c2ccccc2)n(S(=O)(=O)c2ccc(C(F)(F)F)cc2)c1 | 110 | 73 |  |
| CCCCS(=O)(=O)n1cc(CNC)cc1-c1ccccc1 | 830 |  |  |
